From the M2OR odorant receptor database

target: T1, OR2G2 (Homo sapiens) (UniProt Q8NGZ5); conditions: stereoisomer not certain
T1 sequence (whole entry): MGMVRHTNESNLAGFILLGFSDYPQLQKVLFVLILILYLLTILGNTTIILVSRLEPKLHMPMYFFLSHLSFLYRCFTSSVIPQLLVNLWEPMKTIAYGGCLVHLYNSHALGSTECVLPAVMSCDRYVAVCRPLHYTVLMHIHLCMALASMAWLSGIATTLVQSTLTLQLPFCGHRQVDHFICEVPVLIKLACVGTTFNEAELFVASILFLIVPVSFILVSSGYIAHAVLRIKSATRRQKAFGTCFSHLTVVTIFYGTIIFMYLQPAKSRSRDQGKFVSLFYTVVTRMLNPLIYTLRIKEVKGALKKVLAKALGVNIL
Summary of the method: (§1)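 Each receptor–molecule pair is labelled responsive or non-responsive (inactive) according to whether the original authors judged the measured signal statistically different from baseline. The data were taken from the main text and supplementary material of published papers and checked for typos and inconsistencies. Assay methods differed by source, with transient luciferase assays in mammalian cell lines being common.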

Odorant receptor agonist call, inactive:
CC(C)=CCCC(C)CC=O (stereo not given)
C=CCOC(=O)COCCC(C)C
COc1ccc(C)cc1
CC(=O)OCc1ccccc1
CC(C)=CCCC(C)=CCO
Cc1ccc(C(C)C)cc1O
OCc1ccccc1
CCCCCC1COCCC1OC(C)=O (stereo not given)
CC(C)CCCC(C)(C)O
COC1CC2CC1C1CC(C=O)CC21 (stereo not given)
CCOC(=O)CC1(C)OCCO1
CC1CC(C)(c2ccccc2)CO1 (stereo not given)
CC(C)(C)C1CCCCC1OCCCCO (stereo not given)

target: T2, OR2H2 (Homo sapiens) (UniProt O95918); conditions: stereoisomer not certain
T2 sequence (whole entry): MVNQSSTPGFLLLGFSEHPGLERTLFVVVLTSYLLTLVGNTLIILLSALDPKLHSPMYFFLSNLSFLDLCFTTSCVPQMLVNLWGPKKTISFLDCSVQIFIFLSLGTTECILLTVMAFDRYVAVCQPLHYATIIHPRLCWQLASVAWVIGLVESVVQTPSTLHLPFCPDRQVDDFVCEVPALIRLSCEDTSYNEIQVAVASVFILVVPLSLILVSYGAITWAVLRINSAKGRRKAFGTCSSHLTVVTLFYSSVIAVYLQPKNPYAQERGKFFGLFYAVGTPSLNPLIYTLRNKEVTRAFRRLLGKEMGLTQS
Summary of the method: as §1

Odorant receptor agonist call, active:
CC(C)=CCCC(C)CC=O (stereo not given)
CCCCCC=CC=O
CCCC=CC=CC=O

Odorant receptor agonist call, inactive:
CCCCCCCC(=O)[O-].[H+]
CCCCCCCCO
CCCCCC=O
CC(C=O)=CCC(C)CC(C)C (stereo not given)
CCCCCCCCCCCC=O

target: T3, OR2J2 (Homo sapiens) (UniProt O76002); conditions: stereoisomer not certain
T3 sequence (whole entry): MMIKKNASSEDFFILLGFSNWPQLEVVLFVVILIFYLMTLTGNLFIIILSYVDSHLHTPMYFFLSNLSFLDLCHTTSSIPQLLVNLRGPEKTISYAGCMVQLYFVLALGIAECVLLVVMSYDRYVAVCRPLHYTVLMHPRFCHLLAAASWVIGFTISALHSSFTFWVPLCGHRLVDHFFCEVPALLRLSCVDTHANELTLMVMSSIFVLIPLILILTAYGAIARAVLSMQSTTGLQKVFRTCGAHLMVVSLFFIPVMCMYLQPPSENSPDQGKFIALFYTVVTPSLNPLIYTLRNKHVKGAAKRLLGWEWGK
Summary of the method: as §1

Odorant receptor agonist call, inactive:
CCC(C(=O)O)c1ccccc1 (stereo not given)
CCC(=O)C(=O)CC
CCCCCCCC(=O)[O-].[H+]
CC(=O)OCc1ccccc1
CC(C)=CCCC(C)=CCO
CCCCCC=O
CCCCCC1=C(C)CCC1=O
O=C1Cc2ccccc2O1
C=C(C)C1CCC(C)C(=O)C1 (stereo not given)
CCCCCCC(=O)[O-].[H+]
CCCCC(=O)CC
c1ccccc1

Odorant receptor agonist call, active:
CCCCCCCCO
O=c1ccc2ccccc2o1
